Assay results published in ChEMBL document CHEMBL1130123, “Optimization of 3-(1H-indazol-3-ylmethyl)-1,5-benzodiazepines as potent, orally active CCK-A agonists” (J Med Chem, 1997).

Key:
Cavia porcellus [1] = species on record: Cavia porcellus; experiment: In vitro functional efficacy relative to CCK-8 in inducing contraction of the isolated guinea pig gallbladder (GPGB) at a 1 uM concentration.
How it was run: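 Isolated guinea pig gallbladder, ligand 1 μM, 30 min at 37 °C; maximal contraction expressed relative to CCK-8 (1 μM) = 100%; values ± 5%.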

Cavia porcellus [2] = species on record: Cavia porcellus; experiment: In vitro functional agonist activity in the isolated guinea pig gall bladder, concentration at which 50% of the maximal contraction observed was reported.; settings: read-out: ED50 (the source's name)
[3] = molecular target: T1, Gastrin/cholecystokinin type B receptor (Homo sapiens, UniProt P32239); experiment: In vitro for binding affinity against human cholecystokinin type B receptor.
T1 sequence (P32239 whole entry): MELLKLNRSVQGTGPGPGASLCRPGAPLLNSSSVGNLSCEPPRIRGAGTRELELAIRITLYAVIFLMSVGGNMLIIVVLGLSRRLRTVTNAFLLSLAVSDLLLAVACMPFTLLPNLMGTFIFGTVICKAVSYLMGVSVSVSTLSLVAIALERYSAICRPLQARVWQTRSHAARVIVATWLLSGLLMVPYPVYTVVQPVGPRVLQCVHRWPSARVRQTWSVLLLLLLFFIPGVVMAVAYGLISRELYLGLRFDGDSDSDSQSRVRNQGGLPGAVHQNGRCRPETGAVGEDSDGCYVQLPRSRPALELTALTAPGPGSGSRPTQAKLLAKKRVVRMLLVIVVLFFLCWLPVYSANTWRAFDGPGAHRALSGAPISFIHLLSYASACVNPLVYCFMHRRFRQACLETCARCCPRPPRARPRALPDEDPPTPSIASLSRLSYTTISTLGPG

[4] = molecular target: T2, Cholecystokinin receptor type A (Homo sapiens, UniProt P32238); experiment: In vitro for binding affinity against human cholecystokinin type A receptor.
T2 sequence (P32238 whole entry): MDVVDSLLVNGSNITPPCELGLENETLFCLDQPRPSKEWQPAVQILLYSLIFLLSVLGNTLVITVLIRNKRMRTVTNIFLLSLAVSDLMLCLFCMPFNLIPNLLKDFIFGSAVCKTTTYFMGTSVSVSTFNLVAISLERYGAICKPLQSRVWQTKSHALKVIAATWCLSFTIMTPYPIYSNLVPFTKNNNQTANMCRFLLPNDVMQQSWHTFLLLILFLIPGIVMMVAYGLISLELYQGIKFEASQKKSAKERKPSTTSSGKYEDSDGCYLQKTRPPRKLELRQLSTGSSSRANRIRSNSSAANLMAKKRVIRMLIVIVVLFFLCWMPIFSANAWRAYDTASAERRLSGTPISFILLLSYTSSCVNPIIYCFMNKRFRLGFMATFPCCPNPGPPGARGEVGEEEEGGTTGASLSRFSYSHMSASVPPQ

Mus musculus [5] = experiment: Peroral dose that produces a half maximal response in mouse gall bladder emptying assay (in vivo); type: functional; settings: po
Mus musculus [6] = experiment: Maximal response at 1 nmol/kg intraperitoneal dose; type: functional
Mus musculus [7] = experiment: Maximal response at 1 nmol/kg peroral dose; type: functional
Mus musculus [8] = experiment: Intraperitoneal dose that produces a half maximal response in mouse gall bladder emptying assay (in vivo); type: functional; settings: ip
Rattus norvegicus [9] = experiment: Maximal response at 0.5 umol/kg intraperitoneal dose; type: functional
Rattus norvegicus [10] = experiment: Anorectic potency in rat was tested and intraperitoneal dose that produces a half maximal response (in vivo); type: functional; settings: ip

Structure (SMILES)	Max (Cavia porcellus [1])	EC50 (Cavia porcellus [2])	IC50 [3]	IC50 [4]	further results
O=C1C(Cc2n[nH]c3ccccc23)C(=O)N(c2ccccc2)c2ccccc2N1CC(=O)N(c1ccccc1)C1CC1 (centres undefined)	70%	20 nM	25.1 nM	525 nM	–
COc1ccc(N(C(=O)CN2C(=O)C(Cc3n[nH]c4c(F)cccc34)C(=O)N(c3ccccc3)c3ccccc32)C(C)C)cc1 (centres undefined)	90%	20 nM	1050 nM	–	–
CC(C)(C)N(C(=O)CN1C(=O)C(Cc2n[nH]c3ccccc23)C(=O)N(c2ccccc2)c2ccccc21)c1ccccc1 (centres undefined)	90%	110 nM	–	891 nM	–
COc1ccc(N(C(=O)CN2C(=O)C(Cc3nsc4ccccc34)C(=O)N(c3ccccc3)c3ccccc32)C(C)C)cc1 (centres undefined)	30%	–	–	–	–
COc1ccc(N(C(=O)CN2C(=O)C(Cc3cc(-c4ccccc4)[nH]n3)C(=O)N(c3ccccc3)c3ccccc32)C(C)C)cc1 (centres undefined)	20%	–	–	–	–
COc1ccc(N(C(=O)CN2C(=O)C(Cc3c[nH]c4ccccc34)C(=O)N(c3ccccc3)c3ccccc32)C(C)C)cc1 (centres undefined)	–	–	–	–	ED50 (Mus musculus [5]): 0.1 µmol/kg; Max (Mus musculus [6]): 90%; Max (Mus musculus [7]): 74%; ED50 (Mus musculus [8]): 0.0038 µmol/kg
COc1ccc(N(C(=O)CN2C(=O)C(Cc3n[nH]c4cc(F)ccc34)C(=O)N(c3ccccc3)c3ccccc32)C(C)C)cc1 (centres undefined)	100%	40 nM	589 nM	29.5 nM	–
COc1ccc(N(C(=O)CN2C(=O)C(Cc3csc4ccccc34)C(=O)N(c3ccccc3)c3ccccc32)C(C)C)cc1 (centres undefined)	50%	–	–	–	–
COc1ccc(N(C(=O)CN2C(=O)C(Cc3noc4ccccc34)C(=O)N(c3ccccc3)c3ccccc32)C(C)C)cc1 (centres undefined)	80%	130 nM	174000 nM	89.1 nM	–
COc1ccc(N(C(=O)CN2C(=O)C(Cc3n[nH]c4cccnc34)C(=O)N(c3ccccc3)c3ccccc32)C(C)C)cc1 (centres undefined)	40%	–	–	–	–
COc1cccc(N(C(=O)CN2C(=O)C(Cc3n[nH]c4ccccc34)C(=O)N(c3ccccc3)c3ccccc32)C(C)C)c1 (centres undefined)	90%	70 nM	191 nM	479 nM	–
COc1ccc(N(C(=O)CN2C(=O)C(Cc3coc4ccccc34)C(=O)N(c3ccccc3)c3ccccc32)C(C)C)cc1 (centres undefined)	40%	–	–	–	–
COc1ccc(N(C(=O)CN2C(=O)C(Cc3cc(C)[nH]n3)C(=O)N(c3ccccc3)c3ccccc32)C(C)C)cc1 (centres undefined)	20%	–	–	–	–
COc1ccc(N(C(=O)CN2C(=O)C(Cc3n[nH]c4ccc(F)cc34)C(=O)N(c3ccccc3)c3ccccc32)C(C)C)cc1 (centres undefined)	90%	40 nM	2510 nM	42.7 nM	–
CSCC[C@H](NC(=O)[C@H](Cc1ccc(OS(=O)(=O)O)cc1)NC(=O)[C@@H](N)CC(=O)O)C(=O)NCC(=O)N[C@@H](Cc1c[nH]c2ccccc12)C(=O)N[C@@H](CCSC)C(=O)N[C@@H](CC(=O)O)C(=O)N[C@@H](Cc1ccccc1)C(N)=O [SINCALIDE]	–	–	–	–	Max (Rattus norvegicus [9]): 95%; ED50 (Rattus norvegicus [10]): 0.03 µmol/kg; Max (Mus musculus [6]): 95%
